Results on 16 compounds are retold here after ChEMBL document CHEMBL1149657, “Benzylamine histamine H(3) antagonists and serotonin reuptake inhibitors” (Bioorg Med Chem Lett, 2007).

pKi: −log10 of the molar value.

In general, pKi refers to the Ki on a negative log10 scale, so that one unit is a factor of ten. Read a low pKi as a high Ki.

Series [1] can be described thus: Plasma concentration in rat at 10 mg/kg, po after 6 hrs. Also on record: dose 10 mg/kg, route oral. The series is classed as ADME, organism-based.
A short description of series [2]: Drug level in rat brain at 10 mg/kg, po after 1 hr. The format is ADME, organism-based. Also on record: dose 10 mg/kg, route oral. Conditions: read-out: Drug uptake.
Series [3] in a line: Drug level in rat brain at 10 mg/kg, po after 3 hrs. The format is ADME, organism-based. On the set-up: dose 10 mg/kg, route oral. To be noted: read-out: Drug uptake.
A short description of series [4]: Drug level in rat brain at 10 mg/kg, po after 6 hrs. The series is classed as ADME, organism-based. Also on record: dose 10 mg/kg, route oral. To be noted: read-out: Drug uptake.
The nature of series [5]: Plasma concentration in rat at 10 mg/kg, po after 1 hr. The series is classed as ADME, organism-based. Also on record: dose 10 mg/kg, route oral.
Series [6] is described as follows: Plasma concentration in rat at 10 mg/kg, po after 3 hrs. Also on record: dose 10 mg/kg, route oral. The series is classed as ADME, organism-based.
Series [7] concerns the target Sodium-dependent serotonin transporter (Homo sapiens, UniProt P31645). Briefly: Binding affinity to human SERT.
The target in a further series is Histamine H3 receptor (Homo sapiens, UniProt Q9Y5N1). The experiment in a line: Binding affinity to human histamine H3 receptor.
Histamine H3 receptor, sequence (Q9Y5N1 whole entry): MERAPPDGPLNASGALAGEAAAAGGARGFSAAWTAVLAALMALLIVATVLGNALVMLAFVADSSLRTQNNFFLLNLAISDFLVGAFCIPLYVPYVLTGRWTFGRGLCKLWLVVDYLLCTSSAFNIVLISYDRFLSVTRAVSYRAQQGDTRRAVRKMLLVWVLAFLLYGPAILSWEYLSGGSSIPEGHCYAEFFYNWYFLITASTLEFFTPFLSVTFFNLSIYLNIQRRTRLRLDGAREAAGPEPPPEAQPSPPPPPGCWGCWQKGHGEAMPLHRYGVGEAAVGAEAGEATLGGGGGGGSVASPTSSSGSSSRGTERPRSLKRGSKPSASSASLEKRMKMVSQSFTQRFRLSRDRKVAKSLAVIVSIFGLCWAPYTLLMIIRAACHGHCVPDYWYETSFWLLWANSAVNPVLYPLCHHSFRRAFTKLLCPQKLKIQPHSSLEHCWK
For series [8], the target named is Sodium-dependent dopamine transporter (Homo sapiens, UniProt Q01959). The experiment in a line: Binding affinity to human DAT. Summed up:
(§1)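 Human NET and DAT Ki values from one experiment run in triplicate.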

Series [9] deals with Sodium-dependent noradrenaline transporter (Homo sapiens, UniProt P23975). The experiment in a line: Binding affinity to human NET. An outline of the steps: as §1
Sodium-dependent noradrenaline transporter, sequence (P23975 whole entry): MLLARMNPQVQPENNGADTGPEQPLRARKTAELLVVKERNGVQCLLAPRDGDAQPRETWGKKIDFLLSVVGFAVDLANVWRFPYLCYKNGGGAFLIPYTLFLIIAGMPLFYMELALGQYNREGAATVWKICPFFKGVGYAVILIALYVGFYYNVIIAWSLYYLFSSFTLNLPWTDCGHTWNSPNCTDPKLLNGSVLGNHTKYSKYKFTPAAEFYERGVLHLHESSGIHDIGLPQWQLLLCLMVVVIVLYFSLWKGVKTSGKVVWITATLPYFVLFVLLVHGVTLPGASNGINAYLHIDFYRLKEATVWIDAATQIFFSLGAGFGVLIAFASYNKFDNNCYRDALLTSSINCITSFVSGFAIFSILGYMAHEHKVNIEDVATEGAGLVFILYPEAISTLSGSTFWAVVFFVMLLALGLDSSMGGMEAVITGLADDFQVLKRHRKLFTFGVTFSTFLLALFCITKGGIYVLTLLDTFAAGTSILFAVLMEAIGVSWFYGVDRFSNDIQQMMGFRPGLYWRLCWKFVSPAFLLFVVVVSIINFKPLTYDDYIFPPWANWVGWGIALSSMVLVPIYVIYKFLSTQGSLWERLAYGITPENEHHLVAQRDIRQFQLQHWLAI
Series [10] concerns the target Sodium-dependent serotonin transporter (Rattus norvegicus, UniProt P31652). Briefly: Binding affinity to rat SERT.

Sodium-dependent serotonin transporter (Homo sapiens, UniProt P31645), sequence (P31645 whole entry): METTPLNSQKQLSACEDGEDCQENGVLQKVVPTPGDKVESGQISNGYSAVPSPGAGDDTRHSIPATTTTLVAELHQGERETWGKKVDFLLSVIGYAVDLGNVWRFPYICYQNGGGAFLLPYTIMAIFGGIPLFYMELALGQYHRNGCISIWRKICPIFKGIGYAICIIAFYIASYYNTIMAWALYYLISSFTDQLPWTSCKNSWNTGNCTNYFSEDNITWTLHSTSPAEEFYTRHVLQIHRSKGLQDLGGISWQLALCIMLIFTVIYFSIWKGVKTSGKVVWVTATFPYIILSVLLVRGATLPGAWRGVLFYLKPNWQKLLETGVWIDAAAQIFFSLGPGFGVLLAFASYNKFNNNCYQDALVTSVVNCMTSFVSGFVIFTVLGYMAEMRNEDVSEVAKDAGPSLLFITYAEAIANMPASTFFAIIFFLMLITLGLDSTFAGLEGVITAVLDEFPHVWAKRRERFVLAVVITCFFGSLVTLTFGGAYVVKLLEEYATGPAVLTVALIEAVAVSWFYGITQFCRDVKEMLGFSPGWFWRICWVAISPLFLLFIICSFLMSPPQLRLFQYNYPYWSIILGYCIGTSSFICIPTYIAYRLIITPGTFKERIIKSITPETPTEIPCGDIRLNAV
Sodium-dependent dopamine transporter, sequence (Q01959 whole entry): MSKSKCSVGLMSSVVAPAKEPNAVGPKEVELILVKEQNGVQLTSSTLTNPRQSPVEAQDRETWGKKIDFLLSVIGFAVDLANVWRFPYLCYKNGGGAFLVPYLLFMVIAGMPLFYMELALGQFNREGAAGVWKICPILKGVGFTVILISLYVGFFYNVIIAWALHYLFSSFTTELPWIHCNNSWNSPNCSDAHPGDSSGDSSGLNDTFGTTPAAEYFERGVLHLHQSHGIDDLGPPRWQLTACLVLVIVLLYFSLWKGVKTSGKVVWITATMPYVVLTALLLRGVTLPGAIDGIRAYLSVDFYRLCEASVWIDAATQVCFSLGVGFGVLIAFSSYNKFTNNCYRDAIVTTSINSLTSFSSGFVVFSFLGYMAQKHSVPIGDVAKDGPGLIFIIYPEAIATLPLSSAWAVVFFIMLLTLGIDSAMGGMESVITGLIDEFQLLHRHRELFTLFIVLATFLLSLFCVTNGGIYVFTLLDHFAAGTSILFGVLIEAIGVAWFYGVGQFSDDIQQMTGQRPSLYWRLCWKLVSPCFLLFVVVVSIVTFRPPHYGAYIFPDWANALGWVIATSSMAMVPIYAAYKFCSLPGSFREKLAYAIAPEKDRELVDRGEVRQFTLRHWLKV
Sodium-dependent serotonin transporter (Rattus norvegicus, UniProt P31652), sequence (P31652 whole entry): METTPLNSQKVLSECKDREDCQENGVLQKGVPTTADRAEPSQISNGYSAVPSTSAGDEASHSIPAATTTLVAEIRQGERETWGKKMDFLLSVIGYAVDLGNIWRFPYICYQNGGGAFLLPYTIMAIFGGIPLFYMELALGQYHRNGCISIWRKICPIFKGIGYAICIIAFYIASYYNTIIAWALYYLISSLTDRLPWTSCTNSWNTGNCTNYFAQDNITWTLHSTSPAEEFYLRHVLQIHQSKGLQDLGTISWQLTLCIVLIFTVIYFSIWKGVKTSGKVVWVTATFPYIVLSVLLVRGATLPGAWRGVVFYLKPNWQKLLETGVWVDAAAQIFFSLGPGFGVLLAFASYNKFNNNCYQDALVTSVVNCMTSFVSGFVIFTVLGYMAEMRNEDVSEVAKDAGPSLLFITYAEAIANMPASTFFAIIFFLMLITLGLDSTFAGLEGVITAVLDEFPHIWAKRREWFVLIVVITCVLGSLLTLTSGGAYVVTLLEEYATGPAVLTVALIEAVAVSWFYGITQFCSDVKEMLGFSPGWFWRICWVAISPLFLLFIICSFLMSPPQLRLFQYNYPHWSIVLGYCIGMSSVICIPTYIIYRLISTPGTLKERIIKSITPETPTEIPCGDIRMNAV

Consider `CNCc1cc(C#CCCN2CCOCC2)ccc1Oc1ccc(C(F)(F)F)cc1`, for which the concentration at 6 h in [1] was determined as 150 nM; in series [4], 5400 nM. Moreover, the concentration at 1 h in [2] was determined as 1770 nM; in series [5], 240 nM. Further, the concentration at 3 h in series [3] is 4650 nM; in series [6], 310 nM.

In the case of `CNCc1cc(C#CCCN2CCNC(=O)C2)ccc1Oc1ccc(SC)cc1`, the pKi in series [7] is 8.89.

For the compound `CCN(CC)CCCOc1cc2c(cn1)C(c1ccc(Cl)c(Cl)c1)CN(C)C2` (stereo not given), the values for the pKi (in series [7]; at Histamine H3 receptor) were 7.59 and 8.15, respectively.

Consider `CNCc1cc(C#CCCNC2CC2)ccc1Oc1ccc(SC)cc1`, for which the concentration at 6 h is 27 nM in [1] and 520 nM in [4]. The concentration at 1 h came to 120 nM in series [2] and 17 nM in series [5]. Moreover, the figures for the concentration at 3 h in [3] and in [6] were 320 nM and 32 nM, respectively.

For `CNCc1cc(C#CCCN2CCOCC2)ccc1Oc1ccc(F)cc1Cl`, the concentration at 6 h in series [1] is 8 nM; in [4], 400 nM. Further, the concentration at 1 h came to 270 nM in series [2] and 30 nM in [5]. The concentration at 3 h is 440 nM in [3] and 18 nM in series [6].

On to `CNCc1cc(C#CCCN2CCOCC2)ccc1Oc1ccc(Cl)c(C(F)(F)F)c1`, for which the concentration at 6 h in series [1] is 110 nM; in [4] it was 3560 nM. For the same compound, the results for the concentration at 1 h in series [2] and in series [5] were 370 nM and 53 nM, respectively. In addition, the concentration at 3 h in series [3] was 1860 nM; in series [6], 120 nM.

For `CNCc1cc(C#CCCN2CCOCC2)ccc1Oc1ccc(Cl)cc1`, the concentration at 6 h was 28 nM in series [1] and 1660 nM in series [4]. In addition, the concentration at 1 h was 1380 nM in [2] and 68 nM in series [5]. Besides, the values for the concentration at 3 h in series [3] and in [6] were 1700 nM and 40 nM, respectively.

`CNCc1cc(C#CCCN2CCSCC2)ccc1Oc1ccc(SC)cc1`: the concentration at 6 h in [1] was found to be 250 nM; in [4], 10 nM. In addition, the concentration at 1 h in [2] worked out at 87 nM; in series [5] it was 45 nM. Also, the concentration at 3 h in series [3] and in series [6] was 360 nM in each case.

On to `CNCc1cc(C#CCCN(C)C2CC2)ccc1Oc1ccc(SC)cc1`, for which the figures for the pKi in series [8] and in series [9] were 6.40 and 6.60, respectively. Further, the results for the concentration at 6 h in [1] and in [4] were 12 nM and 240 nM, respectively. Moreover, the concentration at 1 h in series [2] amounted to 200 nM; in [5] it was 39 nM. For the same compound, the concentration at 3 h in series [3] was 220 nM; in [6], 24 nM.

Compound `COc1ccc([C@@H]2CN(C)Cc3cc(OCCCN4CCC(F)CC4)ccc32)cc1` had a pKi in series [7] of 8.57.

`CNCc1cc(C#CCCN2CCOCC2)ccc1Oc1ccc(SC)cc1`: the pKi is 6.15 in [8] and 6.54 in series [9].

As for `CNCc1cc(C#CCCN2CCOCC2)ccc1Oc1ccc(SC)c(C)c1`, the pKi in series [8] is 6.00; in [9], 6.62.

`CNCc1cc(Br)ccc1Oc1ccc(SC)cc1`: the figures for the pKi (in series [7]; on Histamine H3 receptor; in [10]) were 8.77, 5.05 and 9.30, respectively.

`CNCc1cc(C#CCCN2CCOCC2)ccc1Oc1cccc(F)c1`: the concentration at 6 h came to 48 nM in series [1] and 1870 nM in [4]. The concentration at 1 h in [2] came out at 820 nM; in [5] it was 110 nM. In addition, the concentration at 3 h in series [3] amounted to 1420 nM; in series [6] it was 91 nM.

On to `CNCc1cc(C#CCCN2CCC(F)CC2)ccc1Oc1ccc(SC)cc1`, for which the figures for the pKi in series [8] and in [9] were 6.72 and 7.02, respectively. Moreover, the concentration at 6 h in series [1] is 10 nM; in series [4], 130 nM. The concentration at 1 h was 44 nM in [2] and 23 nM in series [5]. Moreover, the figures for the concentration at 3 h in series [3] and in [6] were 63 nM and 8 nM, respectively.

Take `CNCc1cc(C#CCCN2CCOCC2)ccc1Oc1cccc(Cl)c1`: the concentration at 6 h in [1] amounted to 270 nM; in series [4], 10100 nM. The results for the concentration at 1 h in [2] and in series [5] were 2370 nM and 180 nM, respectively. The concentration at 3 h in [3] is 5130 nM; in [6], 230 nM.
